We go through 14 compounds from ChEMBL document CHEMBL1131017, “Synthesis and evaluation of peptidyl Michael acceptors that inactivate human rhinovirus 3C protease and inhibit virus replication” (J Med Chem, 1998).

Values after ≈ are worked out from the molar mass of the structure shown. Non-standard residues stand in square brackets, D forms with d. Residues, ends and D or L forms follow the SMILES beside them. ξ: configuration not given here. *: point of attachment. X1 = COC(=O)/C=C/[C@H](CCC(N)=O)N*; ξE = NC(CCC(=O)O)C(=O)O; Boc = CC(C)(C)OC(=O)*; OtBu = CC(C)(C)O*

The term IC50 denotes the concentration needed to halve the response being measured. Broadly, the inhibition is how much of the control response was suppressed. Low values mean little suppression, high ones strong suppression.

The test system of one test is HeLa. Briefly: Antiviral activity measured in cell culture assay, inhibiting plaque formation by 50% at subumolar concentrations. In kind it is functional, cell-based. Conditions: Homo sapiens. The procedure, abridged: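 HeLa monolayers (confluent) were infected with HRV-14 at 100 PFU/plate. After 30 min adsorption they were overlaid with maintenance medium containing 0.5% agarose plus compound at various concentrations, then held 48 h at 35 °C. Cells were formalin-fixed and crystal violet-stained. Duplicate plaque counts were converted to percent of control and the IC50 interpolated. Runs were repeated 2–3 times, the highest interpolated IC50 reported, and enviroxime was included as control.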

Test [1] has as its target T1, Human rhinovirus A protease (Human rhinovirus sp.) (UniProt Q4U254).
T1 sequence (whole entry): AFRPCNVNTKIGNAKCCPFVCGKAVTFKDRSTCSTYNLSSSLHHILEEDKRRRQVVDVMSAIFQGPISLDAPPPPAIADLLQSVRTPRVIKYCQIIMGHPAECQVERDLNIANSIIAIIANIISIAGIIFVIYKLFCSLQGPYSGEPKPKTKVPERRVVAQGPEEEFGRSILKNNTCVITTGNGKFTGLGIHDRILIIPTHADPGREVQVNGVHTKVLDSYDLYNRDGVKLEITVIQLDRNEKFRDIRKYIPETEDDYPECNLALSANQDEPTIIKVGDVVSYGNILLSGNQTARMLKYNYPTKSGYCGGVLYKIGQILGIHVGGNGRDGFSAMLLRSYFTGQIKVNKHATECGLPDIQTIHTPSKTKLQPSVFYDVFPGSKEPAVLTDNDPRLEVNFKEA
The experiment in a line: Percent inhibition of HRV-14 3C protease was measured at a concentration of 1 ug/mL.

For test [2], the target named is T1, Human rhinovirus A protease (Human rhinovirus sp.). The experiment in a line: Percent inhibition of HRV-14 3C protease was measured at a concentration of 100 ug/mL(average of duplicates which agreed within +/- 10%).
For test [3] the target is unchanged. The experiment in a line: Percent inhibition of HRV-14 3C protease was measured at a concentration of 5 ug/mL (average of duplicates which agreed within +/- 10%).

As for `COC(=O)/C=C/[C@H](CCC(N)=O)NC(=O)[C@H](Cc1ccccc1)NC(=O)[C@H](CC(C)C)NC(=O)[C@@H](NC(=O)OCc1ccccc1)C(C)C`, in the test on HeLa, the IC50 is 0.93 µg/mL (≈ 1.37 µM). In test [1], this compound registered an inhibition of 100%.
For `CC(C)C[C@H](NC(=O)[C@@H](NC(=O)OC(C)(C)C)C(C)C)C(=O)N[C@@H](Cc1ccccc1)C(=O)N[C@H](/C=C/C(=O)O)CCC(N)=O` the same measures were greater than 10 µg/mL and 43%.
Take `CCOC(=O)/C=C/C(CCC(N)=O)NC(=O)OC(C)(C)C` (stereo not given): in the test on HeLa, the IC50 was greater than 10 µg/mL. Moreover, the inhibition in test [2] stood at 27%.
The compound `COC(=O)/C=C/[C@H](CCC(N)=O)NC(=O)[C@H](Cc1ccccc1)NC(=O)[C@H](CC(C)C)NC(=O)[C@@H](NC(=O)OC(C)(C)C)C(C)C` had an IC50 in the test with HeLa of 0.74 µg/mL (≈ 1.15 µM). In test [1], this compound had an inhibition of 100%.
For `COC(=O)/C=C/C(CCC(N)=O)NC(=O)C(Cc1ccccc1)NC(=O)OC(C)(C)C` (stereo not given), the IC50 in the test on HeLa was greater than 10 µg/mL. This compound returned an inhibition in test [2] of 42%.
On to `COC(=O)/C=C/[C@H](CCC(N)=O)NC(=O)[C@H](Cc1ccccc1)NC(=O)[C@H](CC(C)C)NC(=O)[C@@H](NC(=O)C(CCC(=O)OC(C)(C)C)NC(=O)OC(C)(C)C)C(C)C` (stereo not given in full) (Boc-[ξE](OtBu)VLF-X1), for which the IC50 in the test on HeLa amounted to 4.5 µg/mL (≈ 5.42 µM). In test [1], this compound showed an inhibition of 100%.
Regarding `NC(=O)CCC(/C=C/S(=O)(=O)c1ccccc1)NC(=O)C(Cc1ccccc1)NC(=O)OCc1ccccc1` (stereo not given), in the test on HeLa, the IC50 was greater than 10 µg/mL. In test [2], this compound displayed an inhibition of 42%.
For the compound `CCOC(=O)/C=C/C(CCC(N)=O)NC(=O)OCc1ccccc1` (stereo not given), the IC50 in the test on HeLa was greater than 10 µg/mL. The same compound came in with an inhibition in test [2] of 18%.
As to `COC(=O)/C=C/[C@H](CCC(N)=O)NC(=O)[C@H](Cc1ccccc1)NC(=O)[C@H](CC(C)C)NC(=O)[C@H](NC(=O)[C@@H](N)CCC(=O)O)C(C)C`, the inhibition in test [1] was found to be 100%.
`COC(=O)/C=C/C(CCC(N)=O)NC(=O)C(Cc1ccccc1)NC(=O)OCc1ccccc1` (stereo not given): in the test on HeLa, it took 3.2 µg/mL (≈ 6.84 µM) to reach half-maximal inhibition (IC50). The same compound displayed an inhibition in test [3] of 51%.
The compound `COC(=O)/C=C/[C@H](CCC(N)=O)NC(=O)[C@H](Cc1ccccc1)NC(=O)[C@H](CC(C)C)NC(=O)[C@@H](NC(=O)[C@@H](N)CCC(=O)O)C(C)C` gave an IC50 with HeLa greater than 10 µg/mL.
In the test with HeLa, `CCOC(=O)/C=C/C(CCC(N)=O)NC(=O)C(Cc1ccccc1)NC(=O)OC(C)(C)C` (stereo not given) displayed an IC50 greater than 10 µg/mL. The inhibition in test [2] was found to be 39%.
With `CCOC(=O)/C=C/[C@H](CCC(N)=O)NC(=O)[C@H](Cc1ccccc1)NC(=O)[C@H](CC(C)C)NC(=O)[C@@H](NC(=O)OC(C)(C)C)C(C)C`, half-maximal inhibition in the test on HeLa (IC50) was put at 0.41 µg/mL (≈ 0.621 µM). This compound yielded an inhibition in test [1] of 100%.
`COC(=O)/C=C/C(CCC(N)=O)NC(=O)OC(C)(C)C` (stereo not given) came in with an inhibition in test [2] of 18%.
